Experimental data from PMC2951323 (Nature, 2009).
Bridge positions count the residues as written; N and C are the ends. Square brackets hold non-standard residues; d marks the D form. Ends that are not written are not given here. Peptide text beside a SMILES is read from it. * marks the point of attachment. FITC = O=C1OC2(c3ccc(O)cc3Oc3cc(O)ccc32)c2ccc(NC(=S)*)cc21; S5 = C=CCCC[C@](C)(N)C(=O)O; βAla = NCCC(=O)O

Legend:
[1] = system: constitutively activated NOTCH1; experiment: NOTCH1-dependent dual-luciferase reporter-gene assay; format: cell-based; conditions: signal normalized to Renilla luciferase control
[2] = format: cell-based
RAMANK–CSL complex = RAMANK–CSL complex (Homo sapiens, UniProt P46531+Q06330); experiment: Fluorescence polarization binding of FITC–SAHM peptides to RAMANK–CSL
Outline: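 FITC-labelled stapled test peptides titrated against recombinant human RAMANK (NOTCH1 aa 1761–2127) pre-complexed with human CSL (aa 9–435). Both proteins were expressed and purified as previously reported. Buffer was 20 mM Tris pH 8.4, 150 mM NaCl, 1 mM EDTA and 1 mM DTT. Polarization was read at λex 485 nm and λem 525 nm. Data are mean ± s.d., n = 3.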

[3] = target: pre-formed RAMANK–CSL complex (human, UniProt P46531 1761-2127; Q06330 23-449); experiment: fluorescence polarisation
Sequence of pre-formed RAMANK–CSL complex (P46531 1761-2127, chain 1 of 2): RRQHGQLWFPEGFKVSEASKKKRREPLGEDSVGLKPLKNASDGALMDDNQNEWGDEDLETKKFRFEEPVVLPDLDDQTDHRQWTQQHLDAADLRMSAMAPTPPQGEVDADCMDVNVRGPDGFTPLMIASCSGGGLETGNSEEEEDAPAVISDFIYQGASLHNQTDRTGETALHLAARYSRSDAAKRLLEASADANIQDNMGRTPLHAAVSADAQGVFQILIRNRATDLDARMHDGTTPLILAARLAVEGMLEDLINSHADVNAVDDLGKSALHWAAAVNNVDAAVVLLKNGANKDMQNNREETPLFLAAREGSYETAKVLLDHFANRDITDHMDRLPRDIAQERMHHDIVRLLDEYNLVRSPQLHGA
Sequence of pre-formed RAMANK–CSL complex (Q06330 23-449, chain 2 of 2): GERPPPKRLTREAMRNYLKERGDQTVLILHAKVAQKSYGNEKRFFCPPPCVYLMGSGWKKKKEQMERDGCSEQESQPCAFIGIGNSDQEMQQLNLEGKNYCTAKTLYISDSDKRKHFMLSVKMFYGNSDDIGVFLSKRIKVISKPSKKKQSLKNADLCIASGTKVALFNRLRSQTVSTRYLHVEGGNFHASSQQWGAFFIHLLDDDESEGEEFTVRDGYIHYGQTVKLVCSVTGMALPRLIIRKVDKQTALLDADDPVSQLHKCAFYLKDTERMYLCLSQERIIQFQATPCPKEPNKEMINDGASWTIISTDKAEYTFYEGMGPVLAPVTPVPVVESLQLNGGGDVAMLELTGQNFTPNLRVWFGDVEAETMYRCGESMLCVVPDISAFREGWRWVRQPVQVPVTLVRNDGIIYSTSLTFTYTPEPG

Which “repression of luciferase activity” value [1] does the source give for `C[C@H](NC(=O)Cc1cc(F)cc(F)c1)C(=O)N[C@H](C(=O)OC(C)(C)C)c1ccccc1` [DAPT] here?
Its value is “near complete repression”.

For `CC[C@H](C)[C@H](NC(=O)[C@H](CCCNC(=N)N)NC(=O)[C@H](CCCNC(=N)N)NC(=O)[C@H](CCCNC(=N)N)NC(=O)[C@H](CC(C)C)NC(=O)[C@H](CCCNC(=N)N)NC(=O)[C@H](CCC(=O)O)NC(=O)CCNC(=S)Nc1ccc2c(c1)C(=O)OC21c2ccc(O)cc2Oc2cc(O)ccc21)C(=O)N[C@@]1(C)CCCC=CCCC[C@@](C)(C(=O)N[C@@H](Cc2c[nH]cn2)C(=O)N[C@@H](Cc2c[nH]cn2)C(=O)N[C@@H](CO)C(=O)N[C@H](C(N)=O)[C@@H](C)O)NC(=O)[C@H](CCCNC(=N)N)NC(=O)[C@H](CS)NC(=O)[C@H](CC(C)C)NC1=O` [FITC–SAHM1] ({FITC-βAla}-ERLRRRI[S5]LCR[S5]HHST-NH2; staple 8-12; N-terminus assumed), which intracellular distribution ([2]; FITC-labelled peptide) is on record?
Its intracellular distribution is “distributed throughout the cytoplasm and nucleus”.

And the “uptake at 4 °C relative to 37 °C” value ([2]; FITC-labelled peptide, 4 °C vs 37 °C)?
The value was “diminished”.

What about the “cellular uptake (cell penetration)” value ([2]; FITC-labelled peptides, quantitative epifluorescence microscopy) of the same molecule?
Its value is “robust and roughly equivalent cellular uptake”.

And the Kd (RAMANK–CSL complex)?
The Kd was 120 ± 20 nM.

Which “binding affinity for RAMANK–CSL compared with FITC–SAHM1 (in words)” value (RAMANK–CSL complex; fluorescence polarization, same buffer) does the source give for “FITC–MAML1(21–36): FITC-labelled unmodified MAML1(21–36) peptide ({FITC}-ERLRRRIELCRRHHST; UniProt Q92585 21-36, looked up, fragment)” here?
The value was “markedly diminished affinity”.

B1: dnMAML1 (dominant-negative fragment of MAML1, amino acids 13–74) (domain or fragment, human, UniProt Q92585 13-74, looked up)
chain: LPRHSAVMERLRRRIELCRRHHSTCEARYEAVSPERLELERQHTFALHQRCIQAKAKRAGKH
With B1 as the molecule, how does the IC50 [3] read?
The IC50 was 3900 nM.
